This is an account of results in ChEMBL document CHEMBL4196177, “Synthesis, Evaluation, and Structure-Activity Relationship Study of Lanosterol Derivatives To Reverse Mutant-Crystallin-Induced Protein Aggregation” (J Med Chem, 2018).

Positions count from the first letter of the chain named. Active and inactive are the calls of the source. The calls are words filed in the database; no cut-off is given here.

For experiment [1], the system named is T1, Alpha-crystallin A chain (Homo sapiens), P02489 [R116H].
T1 sequence (whole entry): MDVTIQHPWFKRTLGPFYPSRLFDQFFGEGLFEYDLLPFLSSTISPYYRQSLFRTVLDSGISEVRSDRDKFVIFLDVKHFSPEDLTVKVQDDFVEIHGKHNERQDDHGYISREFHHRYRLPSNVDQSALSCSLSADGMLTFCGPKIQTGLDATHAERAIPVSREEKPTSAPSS
The experiment in a line: Induction of redissolving of aggregated alpha-crystallin A R116H mutant (unknown origin) at 200 uM incubated for 24 hrs by transmission-electron-microscopy. In short, it runs like this:
(§1)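 Pre-formed amyloid-like fibrils of mutant crystallin proteins were treated with compounds in liposomes or with a liposome vehicle. Fibrillar structures were then examined by negative-stain transmission electron microscopy.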

The target in experiment [2] is Alpha-crystallin A chain (Homo sapiens, UniProt P02489, Y118D). The experiment in a line: Induction of redissolving of aggregated alpha-crystallin A Y118D mutant (unknown origin) incubated for 24 hrs by ThT-fluorescence based assay. The procedure, abridged:
(§2)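 Dose–response EC50 for redissolving pre-formed amyloid-like fibrils of αA Y118D or αB R120G crystallin. Compounds were delivered in liposomes and the read-out was thioflavin T fluorescence.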

Experiment [3] relates to T2, Gamma-crystallin D (Homo sapiens), P07320 [W43R].
T2 sequence (whole entry): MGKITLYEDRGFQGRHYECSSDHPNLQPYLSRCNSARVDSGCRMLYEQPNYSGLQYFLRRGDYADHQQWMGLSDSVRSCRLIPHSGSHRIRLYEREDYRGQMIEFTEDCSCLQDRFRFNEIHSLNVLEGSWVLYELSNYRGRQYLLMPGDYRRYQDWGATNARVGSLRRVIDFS
The experiment in a line: Induction of redissolving of aggregated gamma-crystallin D W43R mutant (unknown origin) at 200 uM incubated for 24 hrs by transmission-electron-microscopy. In short, it runs like this:
as §1

Experiment [4] concerns T3, Alpha-crystallin A chain (Homo sapiens), P02489 [Y118D].
T3 sequence (whole entry): T1 sequence (whole entry) with H116R, Y118D
The experiment in a line: Induction of redissolving of aggregated alpha-crystallin A Y118D mutant (unknown origin) at 200 uM incubated for 24 hrs by ThT-fluorescence based assay. In short, it runs like this: (§3)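 Purified mutant crystallin proteins, pre-formed into amyloid-like fibrils, were treated with compounds delivered in liposomes, with a liposome-only vehicle control. Redissolution was read as thioflavin T (ThT) fluorescence, n = 3.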

Experiment [5] has as its system T4, Beta-crystallin B2 (Homo sapiens), P43320 [R188H].
T4 sequence (whole entry): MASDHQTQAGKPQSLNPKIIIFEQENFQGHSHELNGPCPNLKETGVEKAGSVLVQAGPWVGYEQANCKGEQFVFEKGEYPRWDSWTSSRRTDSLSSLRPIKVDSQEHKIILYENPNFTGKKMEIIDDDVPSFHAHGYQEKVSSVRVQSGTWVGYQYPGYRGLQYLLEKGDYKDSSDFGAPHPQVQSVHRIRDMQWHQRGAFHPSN
The experiment in a line: Induction of redissolving of aggregated beta-crystallin B2 R188H mutant (unknown origin) at 200 uM incubated for 24 hrs by transmission-electron-microscopy. The procedure, abridged:
as §1

Experiment [6] has the same test system. The experiment in a line: Induction of redissolving of aggregated beta-crystallin B2 R188H mutant (unknown origin) at 200 uM incubated for 24 hrs by ThT-fluorescence based assay. In short, it runs like this: as §3
Experiment [7] addresses T5, Alpha-crystallin B chain (Homo sapiens, UniProt P02511, R120G). The experiment in a line: Induction of redissolving of aggregated alpha-crystallin B R120G mutant (unknown origin) incubated for 24 hrs by ThT-fluorescence based assay. In short, it runs like this: as §2
Experiment [8] concerns T1, Alpha-crystallin A chain (Homo sapiens), P02489 [R116H]. The experiment in a line: Induction of redissolving of aggregated alpha-crystallin A R116H mutant (unknown origin) at 200 uM incubated for 24 hrs by ThT-fluorescence based assay. In short, it runs like this:
as §3

Experiment [9] relates to T6, Alpha-crystallin A chain (Homo sapiens), P02489 [R116C].
T6 sequence (whole entry): T1 sequence (whole entry) with H116C
The experiment in a line: Induction of redissolving of aggregated alpha-crystallin A R116C mutant (unknown origin) at 200 uM incubated for 24 hrs by ThT-fluorescence based assay. The procedure, abridged: as §3

Experiment [10] has as its target T5, Alpha-crystallin B chain. The experiment in a line: Inhibition of alpha-crystallin B R120G mutant (unknown origin)-induced intracellular protein aggregation expressed in human HeLa cells or HLE-B3 cells incubated for 6 to 8 hrs by fluorescence microscopy relative to untreated control. It counts as cell-based.

T5 sequence (P02511 whole entry R120G): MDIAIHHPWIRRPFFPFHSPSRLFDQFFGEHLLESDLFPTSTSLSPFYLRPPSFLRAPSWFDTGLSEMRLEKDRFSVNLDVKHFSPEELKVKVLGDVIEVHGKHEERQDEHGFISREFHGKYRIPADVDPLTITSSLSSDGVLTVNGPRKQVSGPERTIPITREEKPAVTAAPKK
Chain of Alpha-crystallin A chain (P02489 whole entry Y118D): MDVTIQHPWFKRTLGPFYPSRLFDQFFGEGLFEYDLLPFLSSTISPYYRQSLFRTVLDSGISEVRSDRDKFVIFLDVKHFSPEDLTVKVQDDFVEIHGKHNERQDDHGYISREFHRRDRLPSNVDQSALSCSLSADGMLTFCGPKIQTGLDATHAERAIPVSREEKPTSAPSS

A word on the EC50: it is the concentration needed to bring the measured effect to its halfway point. A higher EC50 goes with a less potent agent. Turning to `C[C@H](CCCC(C)(C)O)[C@H]1CC[C@@]2(C)C3=C(CC[C@]12C)[C@@]1(C)CC[C@H](O)C(C)(C)[C@@H]1CC3`, the result in [1], in experiment [3], in experiment [4], in [5], in experiment [6] and in [8] was Active. In addition, the result in [9] was Active. In addition, the EC50 in [2] amounted to 35.6 nM; in [7] it was 3120 nM.

`C[C@H](CCCC(C)(C)O)[C@H]1CC[C@@]2(C)[C@@]34CC[C@H]5C(C)(C)/C(=N/O)CC[C@]5(C)[C@]3(CC[C@]12C)O4`: the result in [1], in experiment [3], in experiment [4], in experiment [5], in experiment [6] and in [8] was inactive. In addition, the result in [9] was inactive. Besides, the EC50 entry in experiment [10] was “Not Active”.
